{"source": "paper PMC11349029", "about": "(Science translational medicine, 2016)", "key": {"healthy male subjects": {"tested_on": "healthy male subjects", "details": "cited from earlier work"}, "AC/PKA pathway": {"tested_on": "AC/PKA pathway", "details": "cited from earlier work"}, "[1]": {"tested_on": "animal models of AD, PD and HD", "details": "cited from earlier work"}, "AR55Q (polyQ-AR) [2]": {"tested_on": "AR55Q (polyQ-AR)", "assay": "PolyQ-AR accumulation and turnover in HEK293T cells", "format": "cell-based, human", "summary_of_the_method": "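AR55Q was expressed in HEK293T cells (DMEM, 10% heat-inactivated FBS, 2 mM L-glutamine, 37°C, 5% CO2) by polyethylenimine transfection the day after plating. For turnover, cells got cycloheximide 10 μg/ml plus 10 μM forskolin; separately, empty vector or wtPKA plus 10 μM MG132 for 5 h. AR was immunoblotted after 7% SDS-PAGE against a β-tubulin loading control.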"}, "CDK2/p21^Cip1": {"tested_on": "CDK2/p21^Cip1", "assay": "Binding of CDK2 to p21Cip1 in SBMA cells", "format": "cell-based", "details": "fig. S13E"}, "p21^Cip1": {"tested_on": "p21^Cip1", "assay": "p21Cip1 expression in cells", "format": "cell-based", "details": "fig. S13, A to D"}, "AR55Q (polyQ-AR) [3]": {"tested_on": "AR55Q (polyQ-AR)", "assay": "Western blotting of upper AR isoform in HEK293T cells", "format": "cell-based, human", "details": "for accumulation of the upper AR isoform (p21Cip1 experiments) / effect on upper AR isoform upon overexpression of wtCDK2: HEK293T AR55Q; for accumulation of the upper AR isoform (p21Cip1 experiments): 5 or 100 nM OA, 10 μM forskolin, 100 nM PACAP, 24 hours; for effect on upper AR isoform upon overexpression of wtCDK2: 10 μM forskolin or 100 nM PACAP; for mobility of S96A and S96D phosphomutants: HEK293T, AR55Q-S96A, AR55Q-S96D, 100 nM PACAP (5 hours), SDS-PAGE, n = 4"}, "AR112Q (polyQ-AR)": {"tested_on": "AR112Q (polyQ-AR)", "assay": "PolyQ-AR aggregation in PC12 cells", "format": "cell-based, rat PC12 cells", "details": "doxycycline 10 μg/ml, 10 nM DHT, 10 μM forskolin, 24 hours, n = 3"}, "polyQ-AR [4]": {"tested_on": "polyQ-AR", "assay": "Atomic force microscopy of polyQ-AR oligomers", "format": "cell-based", "details": "Sf9 insect cells; 10 nM DHT and 10 μM forskolin, 24 hours; n = 15 to 25"}, "[5]": {"tested_on": "AR55Q phosphorylated at Ser^96", "assay": "Western blotting of Ser96-phosphorylated AR in HEK293T cells", "format": "cell-based, human", "details": "10 μM forskolin or 100 nM PACAP, 5 hours, n = 5 to 10", "summary_of_the_method": "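HEK293T cells expressing AR55Q or AR55Q-S96A were treated with 10 μM forskolin or 100 nM PACAP for 5 hours. Lysates were run on 7% SDS-PAGE and blotted to nitrocellulose. Blots were probed with antibodies to Ser96-phosphorylated and total AR and detected by chemiluminescence or infrared imaging. n = 9 to 10 and 5 independent experiments.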"}, "AR100Q (polyQ-AR) [6]": {"tested_on": "AR100Q (polyQ-AR)", "assay": "Western blotting of upper AR isoform in primary cortical neurons", "format": "cell-based, rat primary cortical neurons", "details": "10 μM forskolin (5 hours); n = 4", "summary_of_the_method": "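Cortical neurons came from embryonic day 18 Sprague-Dawley rats, dissociated with papain/DNase/cysteine and plated at 40,000 cells/cm² on poly-L-lysine in Neurobasal/B-27/GlutaMAX. At 6–7 DIV they were transduced with lentivirus (MOI 10) expressing AR24Q or AR100Q plus EGFP. Neurons were treated with 10 μM forskolin for 5 h, and AR upper and lower isoforms were immunoblotted with loading controls; n = 4.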"}, "AR100Q (polyQ-AR) [7]": {"tested_on": "AR100Q (polyQ-AR)", "assay": "Western blotting of upper AR isoform in MN-1 cells", "format": "cell-based, mouse motor neuron–derived MN-1 cells", "details": "10 μM forskolin (5 hours); n = 3"}, "polyQ-AR [8]": {"tested_on": "polyQ-AR", "assay": "PolyQ-AR aggregation in HEK293T cells", "format": "cell-based, human", "details": "high–molecular weight species in stacking gel, SDS-PAGE; fig. S18"}, "SBMA MN-1 cells [9]": {"tested_on": "SBMA MN-1 cells", "assay": "Caspase 3 assay in MN-1 cells", "format": "cell-based, mouse", "details": "SBMA MN-1 cells (AR65Q), 48 hours"}, "AR": {"tested_on": "AR", "details": "cited from earlier work"}, "PAC1 receptor": {"tested_on": "PAC1 receptor", "details": "cited from earlier work"}, "[10]": {"tested_on": "cAMP (EPAC biosensor), SBMA MN-1 cells", "assay": "BRET cAMP biosensor assay in MN-1 cells", "format": "cell-based, mouse", "details": "SBMA MN-1 cells (AR65Q); different concentrations of PACAP, 20 min; n = 4", "summary_of_the_method": "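MN-1 cells were transfected with an EPAC cAMP BRET biosensor (Renilla luciferase N-terminal, YFP C-terminal) 24 h after seeding. After another 24 h they were replated at 80,000 cells/well in phenol red–free MEM with 2% FBS, 10 mM Hepes and 2 mM glutamine, with or without 10 nM DHT for 24 h. Wells were read in PBS (Ca/Mg, 0.003% ascorbic acid) with 5 μM coelenterazine h for about 20 min after agonist; cAMP binding lowers the signal.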"}, "cAMP": {"tested_on": "cAMP", "assay": "cAMP levels in vivo", "parameters": "species or system mouse", "details": "fig. S21; intranasal"}, "[11]": {"details": "cited from earlier work"}, "SBMA MN-1 cells [12]": {"tested_on": "SBMA MN-1 cells", "assay": "Trypan blue assay in MN-1 cells", "format": "cell-based, mouse", "details": "MN-1 cells expressing AR100Q, 100 nM PACAP, 96 hours, n = 8", "summary_of_the_method": "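MN-1 cells stably expressing AR100Q were grown in DMEM with 10% FBS, 2 mM L-glutamine and gentamicin 0.05 mg/ml at 37°C, 5% CO2. Cells were given DHT plus vehicle or 100 nM PACAP for 96 hours.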"}, "[13]": {"details": "cited from earlier work", "remark": "listed apart in the source"}}, "note": "Residues, ends and D or L forms follow the SMILES beside them. No end group written: not given here. *: point of attachment. Cbz = O=C(OCc1ccccc1)*"}
{"compound": "PACAP38: main PACAP peptide in mammals (137061-48-4, Calbiochem)", "values": [{"measurement": "tolerability, intranasal administration", "setting": "healthy male subjects", "value": "well tolerated"}, {"measurement": "stimulation of cAMP production", "setting": "AC/PKA pathway; general statement in discussion, no reference given", "value": "stimulate cAMP production"}, {"measurement": "neuroprotective effects", "setting": "[1]", "value": "strong neuroprotective effects"}]}
{"compound": "CC(C)C[C@@H](C=O)NC(=O)[C@H](CC(C)C)NC(=O)[C@H](CC(C)C)NC(=O)OCc1ccccc1", "note": "[MG132] (Cbz-Leu-Leu-Leu-aldehyde)", "values": [{"measurement": "effect of PKA and OA on polyQ-AR", "setting": "AR55Q (polyQ-AR) [2]; HEK293T AR55Q, 10 μM MG132 (5 hours), n = 3", "value": "abolished"}]}
{"compound": "C=C1[C@@H](O)[C@@H]2O[C@]3(CC[C@H](/C=C/[C@@H](C)[C@@H]4CC(C)=C[C@@]5(O[C@H](C[C@@](C)(O)C(=O)O)CC[C@H]5O)O4)O3)CC[C@H]2O[C@@H]1[C@@H](O)C[C@H](C)[C@H]1O[C@@]2(CCCCO2)CC[C@H]1C", "note": "[Okadaic acid]", "values": [{"measurement": "binding of CDK2 to p21Cip1", "setting": "CDK2/p21^Cip1", "value": "increased the binding"}, {"measurement": "expression of p21Cip1", "setting": "p21^Cip1", "value": "induced the expression"}, {"measurement": "accumulation of the upper AR isoform (p21Cip1 experiments)", "setting": "AR55Q (polyQ-AR) [3]; n = 3", "value": "decreased accumulation"}]}
{"compound": "CC[C@H](CO)Nc1nc(NCc2ccccc2)c2ncn(C(C)C)c2n1", "note": "[Roscovitine, roscovitine]", "values": [{"measurement": "accumulation of the upper isoform of polyQ-AR, phosphatase/kinase inhibitors", "setting": "AR55Q (polyQ-AR) [3]; HEK293T expressing AR55Q, fig. S5, S6", "value": "specifically decreased the accumulation"}]}
{"compound": "vasoactive intestinal peptide (HSDAVFTDNYTRLRKQMAVKKYLNSILN; ends and bridges not checked; UniProt P01282 125-152, looked up) [VIP]", "values": [{"measurement": "activation of AC", "setting": "AC/PKA pathway", "value": "reduced ability to activate AC"}, {"measurement": "accumulation of the upper isoform of polyQ-AR, VIP", "setting": "AR55Q (polyQ-AR) [3]; fig. S3", "value": "does not modify"}]}
{"compound": "C=C[C@@]1(C)CC(=O)[C@]2(O)[C@@]3(C)[C@@H](O)CCC(C)(C)[C@@H]3[C@H](O)[C@H](OC(C)=O)[C@@]2(C)O1", "note": "[forskolin]", "values": [{"measurement": "binding of CDK2 to p21Cip1", "setting": "CDK2/p21^Cip1", "value": "increased the binding"}, {"measurement": "polyQ-AR aggregation, PC12 cells", "setting": "AR112Q (polyQ-AR)", "value": "reduced"}, {"measurement": "shift from annular to fibrillar oligomers caused by polyQ expansion", "setting": "polyQ-AR [4]", "value": "reversed"}, {"measurement": "amount of polyQ-AR phosphorylated at Ser96", "setting": "[5]", "value": "significantly reduced"}, {"measurement": "expression of p21Cip1", "setting": "p21^Cip1", "value": "induced the expression"}, {"measurement": "upper-isoform accumulation of polyQ-AR, primary rat cortical neurons", "setting": "AR100Q (polyQ-AR) [6]", "value": "decreased"}, {"measurement": "upper-isoform accumulation of polyQ-AR, MN-1 cells", "setting": "AR100Q (polyQ-AR) [7]", "value": "decreased"}, {"measurement": "polyQ-AR aggregation, HEK293T cells", "setting": "polyQ-AR [8]", "value": "reduced"}, {"measurement": "accumulation of the upper AR isoform (p21Cip1 experiments)", "setting": "AR55Q (polyQ-AR) [3]; n = 3", "value": "decreased accumulation"}, {"measurement": "effect on upper AR isoform upon overexpression of wtCDK2", "setting": "AR55Q (polyQ-AR) [3]; 5 hours, n = 3", "value": "blocked"}, {"measurement": "accumulation of the upper isoform of polyQ-AR", "setting": "AR55Q (polyQ-AR) [3]; HEK293T expressing AR55Q, 10 nM DHT and 10 μM forskolin, 5 hours, n = 3", "value": "decreased the accumulation"}, {"measurement": "mobility of S96A and S96D phosphomutants", "setting": "AR55Q (polyQ-AR) [3]", "value": "not affected"}, {"measurement": "reduction of polyQ-AR accumulation", "setting": "AR55Q (polyQ-AR) [2]; HEK293T AR55Q, 10 μM forskolin, cycloheximide 10 μg/ml, n = 5", "value": 80, "unit": "%"}, {"measurement": "AR transcript levels", "setting": "AR55Q (polyQ-AR) [2]; fig. S19C", "value": "without altering"}, {"measurement": "caspase 3 activity, forskolin", "setting": "SBMA MN-1 cells [9]; 10 μM forskolin, n = 6 to 9", "value": "significant decrease"}]}
{"compound": "C[C@]12CCC(=O)C[C@@H]1CC[C@@H]1[C@@H]2CC[C@]2(C)[C@@H](O)CC[C@@H]12", "note": "[DHT, dihydrotestosterone]", "values": [{"measurement": "AR stabilization", "setting": "AR", "value": "stabilizes"}, {"measurement": "accumulation of the upper AR isoform, increase", "setting": "AR55Q (polyQ-AR) [3]", "value": "about 1.2 fold"}]}
{"compound": "acetyl–[Ala^15, Ala^20]PACAP1–38–propylamide [Peptide 6]", "values": [{"measurement": "PAC1 receptor agonism", "setting": "PAC1 receptor", "value": "superagonist"}]}
{"compound": "pituitary adenylyl cyclase activating polypeptide [PACAP]", "values": [{"measurement": "dose dependence of cAMP release", "setting": "[10]", "value": "dose-dependent"}, {"measurement": "binding of CDK2 to p21Cip1", "setting": "CDK2/p21^Cip1", "value": "increased the binding"}, {"measurement": "polyQ-AR aggregation, PC12 cells", "setting": "AR112Q (polyQ-AR)", "value": "reduced"}, {"measurement": "cAMP production in vivo, PACAP", "setting": "cAMP", "value": "induces cAMP production in vivo"}, {"measurement": "penetration into target tissues", "setting": "[11]", "value": "scarce penetration into target tissues"}, {"measurement": "amount of polyQ-AR phosphorylated at Ser96", "setting": "[5]", "value": "significantly reduced"}, {"measurement": "cell death", "setting": "SBMA MN-1 cells [12]", "value": "significantly reduced"}, {"measurement": "expression of p21Cip1", "setting": "p21^Cip1", "value": "induced the expression"}, {"measurement": "degradation in the blood", "setting": "[13]", "value": "rapidly degraded in the blood"}, {"measurement": "metabolic stability", "setting": "[13]", "value": "poor metabolic stability"}, {"measurement": "polyQ-AR aggregation, HEK293T cells", "setting": "polyQ-AR [8]", "value": "reduced"}, {"measurement": "activation of AC", "setting": "AC/PKA pathway", "value": "potent activator"}, {"measurement": "accumulation of the upper AR isoform (p21Cip1 experiments)", "setting": "AR55Q (polyQ-AR) [3]; n = 3", "value": "decreased accumulation"}, {"measurement": "effect on upper AR isoform upon overexpression of wtCDK2", "setting": "AR55Q (polyQ-AR) [3]; 5 hours, n = 3", "value": "blocked"}, {"measurement": "reduction of the accumulation of the upper isoform of polyQ-AR", "setting": "AR55Q (polyQ-AR) [3]; HEK293T expressing AR55Q, 10 nM DHT and 100 nM PACAP, 5 hours, n = 9", "value": 35, "unit": "%"}, {"measurement": "mobility of S96A and S96D phosphomutants", "setting": "AR55Q (polyQ-AR) [3]", "value": "not affected"}, {"measurement": "caspase 3 activity, PACAP", "setting": "SBMA MN-1 cells [9]; 100 nM PACAP, n = 3, through activation of PKA", "value": "significantly reduced"}]}
